Hit rate of the full screen: of about 360,000 compounds, about 3,600 (1%) were called active. The list comes from a sample in which actives are over-represented; it also holds similar structures and randomly drawn compounds. Unmarked numbers belong to inactive results.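 How the source made its calls: active means activation above the mean activation of all test compounds in the run plus 3 SD (cut at about 38% in these data); inactive means the rest.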
Target: Trace amine-associated receptor 1 (Homo sapiens) (UniProt Q96RJ0)
Experiment: activators of TAAR1 calcium mobilization – Fluo-8 calcium fluorescence, CHO RD-HGA16 cells, primary screen (AID 624467)
Details: CHO RD-HGA16 TAAR1, Fluo-8 calcium fluorescence; at 3 µM; active compounds read high; vehicle wells 0%, saturating PEA agonist 100%
Summary of the method: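 Repeats: no replicates (n 1) | Material: CHO-derived RD-HGA16 cells with stable Gα16 and human TAAR1 | Technique: Kinetic Fluo-8 calcium fluorescence | Schedule: 17-24 h seeding, 75 min 37 °C dye, 30 min RT | Evaluation: % activation from peak over basal fluorescence ratio, DMSO-to-PEA scaled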

Chain of Trace amine-associated receptor 1 (Homo sapiens) (Q96RJ0 whole entry, looked up): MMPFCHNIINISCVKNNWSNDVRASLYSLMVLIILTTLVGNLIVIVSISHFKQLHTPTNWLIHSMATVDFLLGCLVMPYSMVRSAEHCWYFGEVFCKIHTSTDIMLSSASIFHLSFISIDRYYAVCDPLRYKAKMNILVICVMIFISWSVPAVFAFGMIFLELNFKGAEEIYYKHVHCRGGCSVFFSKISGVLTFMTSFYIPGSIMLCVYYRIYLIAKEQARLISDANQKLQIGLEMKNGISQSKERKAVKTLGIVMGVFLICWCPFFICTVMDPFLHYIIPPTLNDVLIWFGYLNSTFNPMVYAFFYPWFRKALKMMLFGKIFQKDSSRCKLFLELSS

Row | SMILES | activation
1 | CC(C)(C)C(c1nc2ccccc2[nH]1)n1c(Cc2csc3ccccc23)nc2ccccc21 (stereo not given) | 0.77%
2 | CCOc1ccccc1NC(=S)NC(=O)CCc1ccccc1 | -1.05%
3 | CCc1ccccc1S(=O)(=O)Cc1ccc(C(=O)NCCc2ccccc2)o1 | 50.3% (active)
4 | O=C(N[C@H](Cc1ccccc1)C(=O)N1CCCN(Cc2cccs2)CC1)[C@H]1O[C@@H](n2ccc(=O)[nH]c2=O)[C@H](O)[C@@H]1O | 0.87%
5 | COC(=O)c1cc2c(c3c4cc(F)ccc4n(S(=O)(=O)c4ccccc4)c13)C(=O)N(Cc1ccccc1OC)C2 | 0.14%
6 | CCCNC(=O)C1(C)CCN(Cc2ccc(Cl)c(Cl)c2)C1 (stereo not given) | 1.99%
7 | Nc1ccn([C@@H]2O[C@H](C(=O)N[C@H]3CCCCNC3=O)[C@@H](O)[C@H]2O)c(=O)n1 | -0.44%
8 | O=S(=O)(Cc1ccc(Cl)cc1Cl)c1ccc(Cl)cc1 | 6.28%
9 | Cc1ccc(NC(=S)Nc2ncccc2C)c(C)c1 | -3.17%
10 | O=S(=O)(c1cccs1)N1CCc2ccccc2C1 | 13%
11 | Nc1cc(=O)n(Cc2ccccc2)c(=O)n1Cc1ccccc1 | 1.88%
12 | O=C(O)C1CCN(S(=O)(=O)N2CCOCC2)CC1 | 7.75%
13 | CN(c1ccccc1)S(=O)(=O)c1ccc(C(=O)NCc2cccnc2)cc1 | 3.27%
14 | CC1(Oc2ccccc2-c2ccno2)CCN(Cc2ccc(-c3ccccc3)o2)C1 (stereo not given) | 1.77%
15 | CC1(C)CC(=O)C=C(c2ccccc2CO)C1=O | 0.98%
16 | CC(=O)Nc1ccccc1Sc1ccc2c3c(cccc13)C(=O)N(c1ccc(C)cc1)C2=O | 47.3% (active)
17 | CC(C)(C)NC(=O)NC(=O)COC(=O)Cc1ccc(Cl)cc1Cl | -2.34%
18 | CCc1ccc(NC(=O)N2CCc3ccccc3C2)cc1 | 31%
19 | O=C(NCc1ccccc1)[C@H]1CCCN1C(=O)[C@H]1CCCN1C(=O)c1cc(F)cc(F)c1 | -0.16%
20 | CCCOC(=O)c1ccc(N2C(=O)c3ccccc3C2=O)cc1 | -1.04%
21 | CC1CCCN(c2ccc(C(=O)NCCc3ccccc3)cn2)C1 (stereo not given) | 41.2% (active)
22 | CC(NC(=O)CC1SC(N)=NC1=O)c1ccccc1 (stereo not given) | 4.22%
23 | Cc1ccccc1-c1nc(CS(=O)(=O)CC(=O)N2CCc3ccccc3C2)c(C)o1 | 45.5% (active)

Row | SMILES | activation
24 | COC(=O)[C@]12C[C@H](CC(=O)NCCC(C)C)C(=O)N(CCc3ccc(OC)c(OC)c3)C1=C[C@H](C(C)(C)C)O[C@@H]2C | -1.91%
25 | O=S(=O)(c1cccs1)N1CCCc2nc(-c3ccc(Br)cc3)ccc21 | 1.37%
26 | CC1CCCN(c2cccc3c2S(=O)(=O)N(Cc2ccc(F)cc2)[C@@H](C)[C@H](c2ccccc2)O3)C1 (stereo not given in full) | 0.84%
27 | CN(C)C(=O)N1CCN(C(=O)[C@@H](Cc2ccccc2)NC(=O)[C@H]2O[C@@H](n3ccc(N)nc3=O)[C@H](O)[C@@H]2O)CC1 | 1.21%
28 | CCOC(=O)N(C)c1c(CC)nc2c(OCc3ccccc3C(=O)OC)cccn12 | 0.97%
29 | O=C1N[C@@H](c2ccccc2)COC(=O)[C@H](Cc2ccc(F)cc2)C/C=C\C[C@@H]1CC(=O)N(CCO)Cc1ccccc1 | 18.8%
30 | CCOC(=O)C1=C(C(=O)OCC)C2N(Cc3ccc(C#N)cc3)c3ccccc3[C@@]23C[C@@H](C(=O)OC)N(S(=O)(=O)c2ccc(F)cc2)C3=N1 (stereo not given in full) | -0.08%
31 | O=C(/C=C(O)/C=C/c1ccc(O)cc1)/C=C/c1ccc(O)cc1 | 63.8% (active)
32 | CC(C)(C)CC(=O)Nc1nnc(SCC(=O)NCc2cccs2)s1 | 1.84%
33 | CCCCOc1ccc(CSC(=N)N)cc1[N+](=O)[O-] | 68.2% (active)
34 | CSc1nc(N)c(C#N)c(-c2ccccc2Cl)c1C#N | 56.9% (active)
35 | Cc1ccc(N2C(=O)CC(NCc3ccc4c(c3)OCO4)C2=O)cc1Cl (stereo not given) | 1.12%
36 | Cc1ccc(C2(C)NC(=O)N(CC(=O)Nc3ccccc3C(=O)N3CCCCC3)C2=O)cc1 (stereo not given) | 9.97%
37 | CCOC(=O)c1cnc(SC)nc1Sc1ccc(Cl)cc1Cl | 9.74%
38 | CCc1cc(=O)oc2c(C)c(OCC(=O)NCCN3CCOCC3)ccc12 | 2.36%
39 | O=C1CC(c2ccccc2)CC(O)=C1C=NCCN1CCOCC1 (stereo not given) | 2.73%
40 | COc1ccccc1C(=O)N1O[C@]23C=C[C@]14C[C@@H](O)CC[C@]4(C)C2CC[C@]1(C)[C@@H]([C@H](C)/C=C/[C@H](C)C(C)C)CC[C@H]13 (stereo not given in full) | -1.12%
41 | C=CCN1C(=O)N(Cc2ccccc2)c2ccccc2S1(=O)=O | 0.49%
42 | CCCOc1ccc(F)cc1-c1cc(C(=O)NCc2ccc(F)cc2)[nH]n1 | 3.61%
43 | COc1cccc(NC(=O)N(C)C[C@@H]2OCc3cn(nn3)CCCC(=O)N([C@@H](C)CO)C[C@H]2C)c1 | 1.34%
44 | CCCCC(=O)NNC(=S)NC(=O)C(c1ccccc1)c1ccccc1 | 137% (active)
45 | Cc1ccc(NC(=O)N2c3ccccc3SC2c2ccco2)c(C)c1 (stereo not given) | 1.34%
46 | Cc1cc(Br)cn2c(Cc3ccccc3C(F)(F)F)c(-c3ccc(C#N)cc3)nc12 | 0.31%

Row | SMILES | activation
47 | CC(Oc1ccc(Cl)cc1)C(=O)Nc1ncccn1 (stereo not given) | -0.09%
48 | COC(=O)C1=C(C)N(Cc2ccc(C(F)(F)F)cc2)C(=NCc2ccccc2)NC1c1ccccc1C(F)(F)F (stereo not given) | 5.43%
49 | [2H]C(CCOS(N)(=O)=O)c1ccccc1 (stereo not given) | -0.46%
50 | C=CC[C@]12C[C@@]3(O[C@H](c4ccc(C(F)(F)F)cc4)N=C3C[C@H](c3ccc(OC)cc3)[C@H]1C)N(C1CCN(Cc3ccccc3)CC1)C2=O | 0.44%
51 | COc1ccc(CC(=O)Nc2sc(Cc3ccccc3)c(C)c2C(N)=O)cc1 | 3.38%
52 | CCCSc1nc2c(c(=O)n(C)c(=O)n2C)n1Cc1ccc(C)cc1 | 52.6% (active)
53 | COc1ccc(CNCCCn2cnc3c(OCc4ccccc4)ncnc32)cc1 | 2.67%
54 | O=C1[C@@H](c2ccccc2)[C@@H](c2ccccc2)N1c1ccccc1 | 3.32%
55 | Nc1nonc1-n1nnc(C(=O)N/N=C/c2ccc(Cl)cc2)c1-c1ccc2c(c1)OCO2 | 133% (active)
56 | CN1C(=O)/C(=N/OC(=O)c2ccccc2Br)c2ccccc21 | 2.86%
57 | Cc1cc(C)n(CCNS(=O)(=O)c2ccc(Cl)cc2)n1 | 2.21%
58 | N#CNC1=NCN(CCc2ccccc2)CN1 | 63.9% (active)
59 | CCCCCCn1c(CN2CCCC(C)C2)nc2c1c(=O)n(C)c(=O)n2C (stereo not given) | 0.08%
60 | COc1ccc(C(CNC(=O)c2cccc(S(=O)(=O)Nc3ccc(Br)cc3)c2)N(C)C)cc1 (stereo not given) | 40.2% (active)
61 | O=C(CN1CCc2ccccc21)NC(c1ccccc1)c1ccccc1 | -0.06%
62 | CC(=O)c1c(N2CCN(c3ccc(F)cc3)CC2)nc(=S)n(-c2ccccc2)c1C | -0.41%
63 | CC(C)CNc1cccc2c1S(=O)(=O)N[C@H](C)CO2 | -0.59%
64 | COc1cc(NS(=O)(=O)c2ccc(NC(=S)NC(=O)c3ccccc3)cc2)nc(OC)n1 | -5.7%
65 | Cc1cc(C(=O)NNC(=S)Nc2ccccc2C)cs1 | 7.69%
66 | O=C(Nc1ccncc1)Nc1ccc(F)cc1 | 78.9% (active)
67 | CC/C(=C(/c1ccccc1)c1ccc(OCC[N+](C)(C)C)cc1)c1ccccc1 | 13.5%
68 | C#CCOc1ccc(/C=C2/C(=O)ON=C2C)cc1OCC | 26.1%
69 | CCCCN1C(=O)C(CC(=O)NC(c2ccccc2)c2ccccc2)CC(C(=O)N2CCOCC2)=C1C (stereo not given) | 0.19%

Row | SMILES | activation
70 | O=C(NN=Cc1ccccc1O)NN=Cc1ccccc1O | 43.2% (active)
71 | N#Cc1ccc(OCCCN2CCC(C(O)(c3ccccc3)c3ccccc3)CC2)c(F)c1 | 51% (active)
72 | CCCn1nc2cc(C(=O)NCc3ccccc3)ccc2c1OCC | 3.65%
73 | COCc1cc(N2CCN(C(=O)OC(C)(C)C)C[C@@H]2C)ccc1N1CCN(Cc2ccccc2)[C@H](C)C1 | -1.74%
74 | COCCCn1c(Cc2csc(Nc3cccc(Cl)c3)n2)nnc1SCC(=O)OC1CCCCC1 | 52.8% (active)
75 | COc1ccc(C2(C)NC(=O)N(CC(=O)c3ccc4c(c3)OCO4)C2=O)cc1 (stereo not given) | 25.5%
76 | CCn1cc(CN2CCC(C(=O)Nc3cccc(-c4cccc(Cl)c4)c3)CC2)c(C)n1 | 19.7%
77 | O=C(COC(=O)c1cc(-c2cccs2)nn1-c1ccccc1)Nc1cc([N+](=O)[O-])ccc1Cl | 7.58%
78 | O=C(C(=O)N1CCC(CNC(=O)c2cccnc2Cl)CC1)c1cccs1 | 1.11%
79 | Cc1cccc(C)c1NC(=O)N1CC(C)OC(C)C1 (stereo not given) | 41.9% (active)
80 | COC(=O)c1cc2c(c3c4ccccc4n(S(=O)(=O)c4cccc(C)c4)c13)C(=O)N(Cc1ccccc1)C2 | 3.11%
81 | COc1ccc(CNC(=O)COC(=O)C(CCSC)N2C(=O)c3ccccc3C2=O)cc1 (stereo not given) | 9.85%
82 | C=CCNC(=O)c1sc(SC)cc1-c1ccc(Cl)cc1 | 4.3%
83 | COc1ccc(S(=O)(=O)Nc2ccc3c(c2)C(=O)N([C@H](C)CO)C[C@H](C)[C@@H](CN(C)C)OCCCC[C@H](C)O3)cc1 | 1.27%
84 | C=CCNC(=O)COC(=O)CNC(=O)c1cc(Cl)cc([N+](=O)[O-])c1 | -0.52%
85 | COC(=O)Cc1nnn2c1[C@H](C)[C@H](c1ccccc1[N+](=O)[O-])OCC2 | 1.43%
86 | CCc1nc2ccc(C(=O)N3CCN(c4cccc(Cl)c4)CC3)cc2nc1CC | 1.12%
87 | COc1ccc(-c2c(C#Cc3ccccc3)c3ccccc3n2C)cc1 | 1.86%
88 | CCOc1ccc(NC(=O)N2CC=C(n3c(=O)[nH]c4ccccc43)CC2)cc1 | 15.9%
89 | O=C(c1noc2c1CCCC2)N1CCc2ccccc2C1 | 54.6% (active)
90 | CCC1CCCCN1C(=S)NC(=O)c1ccco1 (stereo not given) | 4.61%
